# In ChEMBL document CHEMBL1121728, “Synthesis and antitumor activity of an acyclonucleoside derivative of 5-fluorouracil” (1981):
# Legend:
# [1] = test system: L1210; test: Inhibition against L1210 mouse leukemia cells; assay type: functional; conditions: read-out: ID50 (the source's name)
# Method in brief: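 Growth inhibition of L1210 mouse leukemia cells in culture, reported as ID50 (molar concentration).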
# [2] = test system: P388; test: Compound was evaluated for the 7-day percent change in weight of mice infected with P388 leukemia at a dose of 100 […] in b.i.d. x 4 schedule; assay type: functional, Mus musculus
# Method in brief: (§1)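 Male B6D2F₁J mice in groups of five received 10⁶ P388 cells ip on day 0. Compound was then given ip in water on the stated schedule. Body weights were taken on days 1 and 7, and the change is expressed as a percentage. Survival was also recorded as percent increase in life span.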
# [3] = test system: P388; test: Compound was evaluated for the 7-day percent change in weight of mice infected with P388 leukemia at a dose of 100 […] in q.d. 1-4 schedule; assay type: functional, Mus musculus; method in brief: as §1
# [4] = test system: P388; test: Compound was evaluated for the 7-day percent change in weight of mice infected with P388 leukemia at a dose of 120 […] in q.d. 1-9 schedule; assay type: functional, Mus musculus; method in brief: as §1
# [5] = test system: P388; test: Compound was evaluated for the 7-day percent change in weight of mice infected with P388 leukemia at a dose of 200 […] in b.i.d. x 4 schedule; assay type: functional, Mus musculus; method in brief: as §1
# [6] = test system: P388; test: Compound was evaluated for the 7-day percent change in weight of mice infected with P388 leukemia at a dose of 200 […] in q.d. 1-4 schedule; assay type: functional, Mus musculus; method in brief: as §1
# [7] = test system: P388; test: Compound was evaluated for the 7-day percent change in weight of mice infected with P388 leukemia at a dose of 240 […] in q.d. 1-9 schedule; assay type: functional, Mus musculus; method in brief: as §1
# [8] = test system: P388; test: Compound was evaluated for the 7-day percent change in weight of mice infected with P388 leukemia at a dose of 400 […] in b.i.d. x 4 schedule; assay type: functional, Mus musculus; method in brief: as §1
# [9] = test system: P388; test: Compound was evaluated for the 7-day percent change in weight of mice infected with P388 leukemia at a dose of 50 […] in b.i.d. x 4 schedule; assay type: functional, Mus musculus; method in brief: as §1
# [10] = test system: P388; test: Compound was evaluated for the 7-day percent change in weight of mice infected with P388 leukemia at a dose of 50 […] in q.d. 1-4 schedule; assay type: functional, Mus musculus; method in brief: as §1
# [11] = test system: P388; test: Percent increase in survival of P388 leukemic mice at a compound dose 400 mg/kg (b.i.d. x 4) or 240 mg/kg (q.d. 1-9) was given intraperitoneally in water; assay type: functional, Mus musculus
# Method in brief: (§2)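 Male B6D2F1J mice, five per group, received 10^6 P388 leukemia cells ip on day 0. Treatment was ip in water on q.d. 1-4, b.i.d. × 4 or q.d. 1-9 schedules. Survival was recorded, and increase in life span (ILS) was calculated relative to untreated controls. Toxicity was judged by weight loss.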
# [12] = test system: P388; test: Compound was evaluated for the median survival time of mice infected with P388 leukemia at a dose of 100 […] in b.i.d. x 4 schedule; assay type: functional, Mus musculus; method in brief: as §2
# [13] = test system: P388; test: Compound was evaluated for the median survival time of mice infected with P388 leukemia at a dose of 100 […] in q.d. 1-4 schedule; assay type: functional, Mus musculus; method in brief: as §2
# [14] = test system: P388; test: Compound was evaluated for the median survival time of mice infected with P388 leukemia at a dose of 120 […] in q.d. 1-9 schedule; assay type: functional, Mus musculus; method in brief: as §2
# [15] = test system: P388; test: Compound was evaluated for the median survival time of mice infected with P388 leukemia at a dose of 200 […] in b.i.d. x 4 schedule; assay type: functional, Mus musculus; method in brief: as §2
# [16] = test system: P388; test: Compound was evaluated for the median survival time of mice infected with P388 leukemia at a dose of 200 […] in q.d. 1-4 schedule; assay type: functional, Mus musculus; method in brief: as §2
# [17] = test system: P388; test: Compound was evaluated for the median survival time of mice infected with P388 leukemia at a dose of 240 […] in q.d. 1-9 schedule; assay type: functional, Mus musculus; method in brief: as §2
# [18] = test system: P388; test: Compound was evaluated for the median survival time of mice infected with P388 leukemia at a dose of 400 […] in b.i.d. x 4 schedule; assay type: functional, Mus musculus; method in brief: as §2
# [19] = test system: P388; test: Compound was evaluated for the median survival time of mice infected with P388 leukemia at a dose of 50 […] in b.i.d. x 4 schedule; assay type: functional, Mus musculus; method in brief: as §2
# [20] = test system: P388; test: Compound was evaluated for the median survival time of mice infected with P388 leukemia at a dose of 50 […] in q.d. 1-4 schedule; assay type: functional, Mus musculus; method in brief: as §2
# [21] = test system: P388; test: Compound was evaluated for the median survival time of mice infected with P388 leukemia at a dose of 60 […] in q.d. 1-9 schedule; assay type: functional, Mus musculus; method in brief: as §2
# [22] = test system: P388; test: 7-day weight change in mice infected with P388 leukemia at a dose of 60 […] in q.d. 1-9 schedule
# [23] = test system: L1210; test: Inhibition against L1210 mouse leukemia cells; No effect; assay type: functional; conditions: read-out: ID50 (the source's name)
# [24] = test system: P388; test: Compound was evaluated for the 7-day percent change in weight of mice infected with P388 leukemia at a dose of 20 […] in b.i.d. x 4 schedule; assay type: functional, Mus musculus
# Method in brief: (§3)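 Groups of five male B6D2F1J mice were inoculated ip with 10^6 P388 cells on day 0. Drugs were given ip in water on q.d. 1-4, b.i.d. × 4 or q.d. 1-9 schedules. Animals were weighed on days 1 and 7, and weight change was expressed as a percentage.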
# [25] = test system: P388; test: Compound was evaluated for the 7-day percent change in weight of mice infected with P388 leukemia at a dose of 20 […] in q.d. 1-4 schedule; assay type: functional, Mus musculus; method in brief: as §3
# [26] = test system: P388; test: Compound was evaluated for the 7-day percent change in weight of mice infected with P388 leukemia at a dose of 40 […] in b.i.d. x 4 schedule; assay type: functional, Mus musculus; method in brief: as §3
# [27] = test system: P388; test: Compound was evaluated for the 7-day percent change in weight of mice infected with P388 leukemia at a dose of 40 […] in q.d. 1-4 schedule; assay type: functional, Mus musculus; method in brief: as §3
# [28] = test system: P388; test: Compound was evaluated for the 7-day percent change in weight of mice infected with P388 leukemia at a dose of 40 […] in q.d. 1-9 schedule; assay type: functional, Mus musculus; method in brief: as §3
# [29] = test system: P388; test: Percent increase in life span against mice infected with P388 leukemia at a dose of 20 […] in q.d. 1-9 schedule; assay type: functional, Mus musculus; method in brief: as §2
# [30] = test system: P388; test: Compound was evaluated for the median survival time of mice infected with P388 leukemia at a dose of 20 […] in b.i.d. x 4 schedule; assay type: functional, Mus musculus; method in brief: as §2
# [31] = test system: P388; test: Compound was evaluated for the median survival time of mice infected with P388 leukemia at a dose of 20 […] in q.d. 1-4 schedule; assay type: functional, Mus musculus; method in brief: as §2
# [32] = test system: P388; test: Compound was evaluated for the median survival time of mice infected with P388 leukemia at a dose of 20 […] in q.d. 1-9 schedule; assay type: functional, Mus musculus; method in brief: as §2
# [33] = test system: P388; test: Compound was evaluated for the median survival time of mice infected with P388 leukemia at a dose of 40 […] in b.i.d. x 4 schedule; assay type: functional, Mus musculus
# [34] = test system: P388; test: Compound was evaluated for the median survival time of mice infected with P388 leukemia at a dose of 40 […] in q.d. 1-4 schedule; assay type: functional, Mus musculus; method in brief: as §2
# [35] = test system: P388; test: Compound was evaluated for the median survival time of mice infected with P388 leukemia at a dose of 40 […] in q.d. 1-9 schedule; assay type: functional, Mus musculus; method in brief: as §2
# [36] = test system: L1210; test: Inhibition against L1210 mouse leukemia cells; Inactive; assay type: functional; conditions: read-out: ID50 (the source's name)
smiles,measurement,setting,value
O=c1[nH]c(=O)n(COCCO)cc1F,IC50,[1],17 µM
same,Weight change,[2],4%
same,Weight change,[3],6%
same,Weight change,[4],0%
same,Weight change,[5],4%
same,Weight change,[6],6%
same,Weight change,[7],0%
same,Weight change,[8],0%
same,Weight change,[9],5%
same,Weight change,[10],7%
same,Increase,[11],75%
same,Median survival,[12],17 days
same,Median survival,[13],15 days
same,Median survival,[14],18 days
same,Median survival,[15],20 days
same,Median survival,[16],17 days
same,Median survival,[17],21 days
same,Median survival,[18],21 days
same,Median survival,[19],16 days
same,Median survival,[20],14 days
same,Median survival,[21],16 days
same,7-day weight change,[22],8%
O=c1[nH]c(=O)n(COCCO)cc1I,IC50,[23],1000 µM
O=c1[nH]cc(F)c(=O)[nH]1 [FLUOROURACIL],IC50,[1],1 µM
same,Weight change,[24],9%
same,Weight change,[25],-5%
same,Weight change,[26],-12%
same,Weight change,[27],-29%
same,Weight change,[28],-23%
same,Weight change,[29],-2%
same,Median survival,[30],19 days
same,Median survival,[31],23 days
same,Median survival,[32],21 days
same,Median survival,[33],12 days
same,Median survival,[34],10 days
same,Median survival,[35],12 days
O=c1[nH]c(=O)n(COCCO)cc1Br,IC50,[23],1000 µM
Nc1nc(=O)n(COCCO)cc1F,IC50,[36],100 µM
